{"source": "ChEMBL document CHEMBL1221207", "about": "“Expanding the promiscuity of a natural-product glycosyltransferase by directed evolution” (Nat Chem Biol, 2007)", "key": {"[1]": {"system": "T1, Oleandomycin glycosyltransferase (Streptomyces antibioticus), Q53685 [P67T,S132F,A242V]", "T1 sequence (whole entry)": "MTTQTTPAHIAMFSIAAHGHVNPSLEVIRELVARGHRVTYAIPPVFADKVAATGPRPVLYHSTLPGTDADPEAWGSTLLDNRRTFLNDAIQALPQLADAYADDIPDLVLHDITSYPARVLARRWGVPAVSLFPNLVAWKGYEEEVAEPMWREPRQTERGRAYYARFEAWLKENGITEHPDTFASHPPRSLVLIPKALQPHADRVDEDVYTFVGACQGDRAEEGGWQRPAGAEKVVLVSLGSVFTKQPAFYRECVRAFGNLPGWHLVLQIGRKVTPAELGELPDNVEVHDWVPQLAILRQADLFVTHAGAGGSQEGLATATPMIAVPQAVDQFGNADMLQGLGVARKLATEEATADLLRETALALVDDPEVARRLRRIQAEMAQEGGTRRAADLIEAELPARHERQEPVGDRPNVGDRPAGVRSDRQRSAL", "experiment": "Activity of Streptomyces antibioticus OleD P67T/S132F/A242V mutant assessed as conversion rate of compound to produce glucoside 3 using NDP sugar UDP-glucose after 3 hrs by HPLC", "procedure,_shortened": "(§1)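 End-point donor-specificity assay with purified OleD enzyme. Percentage conversion was read after 3 h. Quenched reactions were run by reverse-phase C18 HPLC with a 10–90% CH3CN gradient in 0.1% formic acid/H2O over 20 min at 1 ml min–1, with detection at 254 nm. Products were identified by LC-MS, by comparison to standards where available, and by fluorescence.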"}, "[2]": {"system": "T2, Oleandomycin glycosyltransferase (Streptomyces antibioticus), Q53685 [P67T]", "T2 sequence (whole entry)": "T1 sequence (whole entry) with F132S, V242A", "experiment": "Activity of Streptomyces antibioticus OleD P67T mutant assessed as conversion rate of compound to produce glucoside 3 using NDP sugar donor UDP-6-deoxy-glucose after 3 hrs by HPLC", "procedure,_shortened": "as §1"}, "[3]": {"molecular_target": "T3, Oleandomycin glycosyltransferase (Streptomyces antibioticus) (UniProt Q53685)", "T3 sequence (whole entry)": "T1 sequence (whole entry) with T67P, F132S, V242A", "experiment": "Activity of Streptomyces antibioticus wild-type OleD assessed as conversion rate of compound to produce glucoside 3 using NDP sugar donor UDP-6-thio-glucose after 3 hrs by HPLC", "procedure,_shortened": "as §1"}, "[4]": {"system": "T1, Oleandomycin glycosyltransferase (Streptomyces antibioticus), Q53685 [P67T,S132F,A242V]", "experiment": "Activity of Streptomyces antibioticus OleD P67T/S132F/A242V mutant assessed as conversion rate of compound to produce glucoside 3 using NDP sugar donor UDP-4-amino-6-deoxy-glucose after 3 hrs by HPLC", "procedure,_shortened": "as §1"}, "[5]": {"system": "T1, Oleandomycin glycosyltransferase (Streptomyces antibioticus), Q53685 [P67T,S132F,A242V]", "experiment": "Activity of Streptomyces antibioticus OleD P67T/S132F/A242V mutant assessed as conversion rate of compound to produce glucoside 3 using NDP sugar donor UDP-3-amino-6-deoxy-glucose after 3 hrs by HPLC", "procedure,_shortened": "as §1"}, "[6]": {"molecular_target": "T3, Oleandomycin glycosyltransferase (Streptomyces antibioticus)", "experiment": "Activity of Streptomyces antibioticus OleD […] mutant assessed as as rate of glucoside formation measured as nanomoles of product formed per minute per mg of enzyme"}, "[7]": {"molecular_target": "T3, Oleandomycin glycosyltransferase (Streptomyces antibioticus)", "experiment": "Activity of Streptomyces antibioticus wild-type OleD assessed as conversion rate of compound to produce glucoside 3 using NDP sugar UDP-glucose after 3 hrs by HPLC", "procedure,_shortened": "as §1"}, "[8]": {"molecular_target": "T3, Oleandomycin glycosyltransferase (Streptomyces antibioticus)", "experiment": "Activity of Streptomyces antibioticus wild-type OleD assessed as conversion rate of compound to produce glucoside 3 using NDP sugar UDP-6-deoxy-glucose after 3 hrs by HPLC", "procedure,_shortened": "as §1"}, "[9]": {"system": "T1, Oleandomycin glycosyltransferase (Streptomyces antibioticus), Q53685 [P67T,S132F,A242V]", "experiment": "Activity of Streptomyces antibioticus OleD P67T/S132F/A242V mutant assessed as conversion rate of compound to produce glucoside 3 using NDP sugar donor UDP-4-amino-glucose after 3 hrs by HPLC", "procedure,_shortened": "as §1"}, "[10]": {"system": "T1, Oleandomycin glycosyltransferase (Streptomyces antibioticus), Q53685 [P67T,S132F,A242V]", "experiment": "Activity of Streptomyces antibioticus OleD P67T/S132F/A242V mutant assessed as as rate of glucoside formation measured as nanomoles of product formed per minute per mg of enzyme"}, "[11]": {"system": "T1, Oleandomycin glycosyltransferase (Streptomyces antibioticus), Q53685 [P67T,S132F,A242V]", "experiment": "Activity of Streptomyces antibioticus OleD P67T/S132F/A242V mutant assessed as conversion rate of compound to produce glucoside 3 using NDP sugar […] after 3 hrs by HPLC", "procedure,_shortened": "as §1"}, "[12]": {"system": "T1, Oleandomycin glycosyltransferase (Streptomyces antibioticus), Q53685 [P67T,S132F,A242V]", "experiment": "Activity of Streptomyces antibioticus OleD P67T/S132F/A242V mutant assessed as conversion rate of compound to produce glucoside 3 using NDP sugar donor UDP-6-thio-glucose after 3 hrs by HPLC", "procedure,_shortened": "as §1"}, "[13]": {"system": "T4, Oleandomycin glycosyltransferase (Streptomyces antibioticus), Q53685 [A242V]", "T4 sequence (whole entry)": "T1 sequence (whole entry) with T67P, F132S", "experiment": "Activity of Streptomyces antibioticus OleD A242V mutant assessed as conversion rate of compound to produce glucoside 3 using NDP sugar donor UDP-6-deoxy-glucose after 3 hrs by HPLC", "procedure,_shortened": "as §1"}}, "note": "Numbering of substitutions follows the chain as printed.", "data": [{"compound": "Cc1cc(=O)oc2cc(O)ccc12", "values": [{"measurement": "Activity", "setting": "[1]", "result": 96.4, "unit": "%"}, {"measurement": "Activity", "setting": "[2]", "result": 11, "unit": "%"}, {"measurement": "Activity", "setting": "[3]", "result": 1, "unit": "%"}, {"measurement": "Activity", "setting": "[4]", "result": 47, "unit": "%"}, {"measurement": "Activity", "setting": "[5]", "result": 4, "unit": "%"}, {"measurement": "Activity", "setting": "[6]", "result": 6.3, "unit": "nmol/min"}, {"measurement": "Activity", "setting": "[7]", "result": 13.9, "unit": "%"}, {"measurement": "Activity", "setting": "[8]", "result": 6, "unit": "%"}, {"measurement": "Activity", "setting": "[9]", "result": 13, "unit": "%"}, {"measurement": "Activity", "setting": "[10]", "result": 84, "unit": "nmol/min"}, {"measurement": "Activity", "setting": "[11]", "result": 21, "unit": "%"}, {"measurement": "Activity", "setting": "[12]", "result": 47, "unit": "%"}, {"measurement": "Activity", "setting": "[13]", "result": 6, "unit": "%"}]}]}
